Data as given in ChEMBL document CHEMBL4725483, “Simultaneous Inhibition of SIRT2 Deacetylase and Defatty-Acylase Activities via a PROTAC Strategy” (ACS Med Chem Lett, 2020).
Calls of active or inactive are those of the source. The calls are words filed in the database; no cut-off is given here.

Assays:
[1] = biological target: T1, Protein cereblon/NAD-dependent protein deacetylase sirtuin-2 (Homo sapiens) (UniProt Q8IXJ6+Q96SW2); experiment: Protac activity at CRBN/SIRT2 in human MCF7 cells assessed as SIRT2 degradation at 5 uM by immunoblot analysis; format: cell-based
[2] = biological target: T2, NAD-dependent protein deacetylase sirtuin-3, mitochondrial (Homo sapiens, UniProt Q9NTG7); experiment: Inhibition of human SIRT3 deacetylation activity using H3K9Ac as substrate preincubated for 15 mins in presence of NAD+ followed by substrate addition by HPLC analysis
T2 sequence (Q9NTG7 whole entry): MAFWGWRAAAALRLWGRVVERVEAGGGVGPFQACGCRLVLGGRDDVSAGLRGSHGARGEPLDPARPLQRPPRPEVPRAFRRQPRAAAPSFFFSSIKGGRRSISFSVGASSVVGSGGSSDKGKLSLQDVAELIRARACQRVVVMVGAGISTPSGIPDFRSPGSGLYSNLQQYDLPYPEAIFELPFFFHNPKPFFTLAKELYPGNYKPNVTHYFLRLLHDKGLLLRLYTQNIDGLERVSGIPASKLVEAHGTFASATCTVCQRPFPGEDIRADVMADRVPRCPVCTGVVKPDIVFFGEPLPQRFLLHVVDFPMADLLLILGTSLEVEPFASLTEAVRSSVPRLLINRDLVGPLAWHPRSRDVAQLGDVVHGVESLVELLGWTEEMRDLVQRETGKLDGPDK
How it was run: (§1)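 In vitro sirtuin reaction mixture with compound at a range of concentrations. Compound was preincubated with NAD+ and the enzyme before the substrate peptide was added. IC50 taken from the concentration series.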

[3] = biological target: NAD-dependent protein deacylase sirtuin-5, mitochondrial (Homo sapiens, UniProt Q9NXA8); experiment: Inhibition of human SIRT5 deacetylation activity using H3K9Ac as substrate preincubated for 15 mins in presence of NAD+ followed by substrate addition by HPLC analysis; how it was run: as §1
[4] = biological target: T1, Protein cereblon/NAD-dependent protein deacetylase sirtuin-2 (Homo sapiens); experiment: Protac activity at CRBN/SIRT2 in human MCF7 cells assessed as SIRT2 degradation at 5 to 10 uM after 48 hrs by immunoblot analysis; format: cell-based; settings: dose microM 5-10, time 48.0 hrs
How it was run: (§2)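 Cells exposed to compound at the indicated concentrations for 48 h. SIRT1, SIRT2 and SIRT3 levels were read by immunoblot.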

[5] = biological target: T1, Protein cereblon/NAD-dependent protein deacetylase sirtuin-2 (Homo sapiens); experiment: Protac activity at CRBN/SIRT2 in human BT549 cells assessed as SIRT2 degradation at 5 to 10 uM after 48 hrs by immunoblot analysis; format: cell-based; settings: BT-549, dose microM 5-10, time 48.0 hrs; how it was run: as §2
[6] = biological target: T1, Protein cereblon/NAD-dependent protein deacetylase sirtuin-2 (Homo sapiens); experiment: Protac activity at CRBN/SIRT2 in human HEK293T cells stably expressing flag-tagged K-Ras4a assessed as inhibition of SIRT2 defatty-acylation at 10 uM incubated for 42 hrs followed by Alkyne-14 addition and measured after 6 hrs by immunoprecipitation based assay; format: cell-based; settings: HEK-293T
How it was run: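 HEK 293T cells stably expressing Flag-tagged K-Ras4a-G12V were treated for 42 h, then labelled with 50 μM Alk-14 for a further 6 h. K-Ras4a was immunoprecipitated via Flag, and a fluorescent dye was attached by click chemistry. NH2OH removed cysteine fatty acylation. Lysine fatty acylation was read by in-gel fluorescence and quantified relative to DMSO.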

MDA-MB-231 = experiment: Cytotoxicity against human MDA-MB-231 cells assessed as reduction in cell viability after 72 hrs; format: functional, cell-based
How it was run: (§3)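 Cells incubated with compound or thalidomide for 72 h; cell viability read out at the end of exposure.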

[7] = biological target: NAD-dependent protein deacylase sirtuin-6 (Homo sapiens, UniProt Q8N6T7); experiment: Inhibition of human SIRT6 deacetylation activity using H3K9Ac as substrate preincubated for 15 mins in presence of NAD+ followed by substrate addition by HPLC analysis; how it was run: as §1
MCF7 = experiment: Cytotoxicity against human MCF7 cells assessed as reduction in cell viability after 72 hrs; format: functional, cell-based; how it was run: as §3
[8] = biological target: T1, Protein cereblon/NAD-dependent protein deacetylase sirtuin-2 (Homo sapiens); experiment: Protac activity at CRBN/SIRT2 in human MCF7 cells assessed as SIRT2 degradation at 25 uM by immunoblot analysis; format: cell-based
How it was run: (§4)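 MCF7 cells treated at a fixed concentration (10 or 25 μM) and harvested at several incubation times; SIRT2 level read by immunoblot.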

[9] = biological target: T3, NAD-dependent protein deacetylase sirtuin-2 (Homo sapiens, UniProt Q8IXJ6); experiment: Inhibition of human SIRT2 defatty-acylation activity using peptide substrate in presence of NAD+ by HPLC analysis
T3 sequence (Q8IXJ6 whole entry): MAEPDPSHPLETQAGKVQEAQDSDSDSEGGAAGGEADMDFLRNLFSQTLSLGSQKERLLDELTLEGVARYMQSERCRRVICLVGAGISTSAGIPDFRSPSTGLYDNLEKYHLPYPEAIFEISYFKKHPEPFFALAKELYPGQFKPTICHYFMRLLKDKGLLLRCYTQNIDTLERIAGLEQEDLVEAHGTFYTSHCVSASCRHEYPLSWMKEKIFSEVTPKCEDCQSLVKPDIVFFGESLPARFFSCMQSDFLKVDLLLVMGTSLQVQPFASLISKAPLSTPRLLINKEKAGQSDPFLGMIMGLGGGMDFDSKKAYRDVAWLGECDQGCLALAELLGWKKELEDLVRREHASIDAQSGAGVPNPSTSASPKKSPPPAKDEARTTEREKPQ

[10] = biological target: T1, Protein cereblon/NAD-dependent protein deacetylase sirtuin-2 (Homo sapiens); experiment: Protac activity at CRBN/SIRT2 in human MDA-MB-468 cells assessed as SIRT2 degradation after 48 hrs by immunoblot analysis; format: cell-based
How it was run: (§5)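 In MDA-MB-231 and MDA-MB-468 cells, SIRT2 was assessed by immunoblot after compound treatment.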

[11] = biological target: T1, Protein cereblon/NAD-dependent protein deacetylase sirtuin-2 (Homo sapiens); experiment: Protac activity at CRBN/SIRT2 in human MCF7 cells assessed as SIRT2 degradation at 10 uM by immunoblot analysis; format: cell-based; settings: TDE = time-dependent effect; how it was run: as §4
[12] = biological target: T4, Protein cereblon/NAD-dependent protein deacetylase sirtuin-3, mitochondrial (Homo sapiens) (UniProt Q9NTG7+Q96SW2); experiment: Protac activity at CRBN/SIRT3 in human BT549 cells assessed as SIRT3 degradation at 5 to 10 uM after 48 hrs by immunoblot analysis; format: cell-based; settings: BT-549, dose microM 5-10, time 48.0 hrs
How it was run: (§6)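 MCF7 or BT-549 cells exposed to inhibitor at the indicated concentrations for 48 h; SIRT1, SIRT2 and SIRT3 levels read by immunoblot.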

[13] = biological target: T3, NAD-dependent protein deacetylase sirtuin-2; experiment: Inhibition of human SIRT2 deacetylation activity using H3K9Ac as substrate preincubated for 15 mins in presence of NAD+ by HPLC analysis; how it was run: as §1
[14] = biological target: T5, NAD-dependent protein deacetylase sirtuin-1 (Homo sapiens, UniProt Q96EB6); experiment: Inhibition of human SIRT1 deacetylation activity using H3K9Ac as substrate preincubated for 15 mins in presence of NAD+ followed by substrate addition by HPLC analysis; how it was run: as §1
T5 sequence (Q96EB6 whole entry): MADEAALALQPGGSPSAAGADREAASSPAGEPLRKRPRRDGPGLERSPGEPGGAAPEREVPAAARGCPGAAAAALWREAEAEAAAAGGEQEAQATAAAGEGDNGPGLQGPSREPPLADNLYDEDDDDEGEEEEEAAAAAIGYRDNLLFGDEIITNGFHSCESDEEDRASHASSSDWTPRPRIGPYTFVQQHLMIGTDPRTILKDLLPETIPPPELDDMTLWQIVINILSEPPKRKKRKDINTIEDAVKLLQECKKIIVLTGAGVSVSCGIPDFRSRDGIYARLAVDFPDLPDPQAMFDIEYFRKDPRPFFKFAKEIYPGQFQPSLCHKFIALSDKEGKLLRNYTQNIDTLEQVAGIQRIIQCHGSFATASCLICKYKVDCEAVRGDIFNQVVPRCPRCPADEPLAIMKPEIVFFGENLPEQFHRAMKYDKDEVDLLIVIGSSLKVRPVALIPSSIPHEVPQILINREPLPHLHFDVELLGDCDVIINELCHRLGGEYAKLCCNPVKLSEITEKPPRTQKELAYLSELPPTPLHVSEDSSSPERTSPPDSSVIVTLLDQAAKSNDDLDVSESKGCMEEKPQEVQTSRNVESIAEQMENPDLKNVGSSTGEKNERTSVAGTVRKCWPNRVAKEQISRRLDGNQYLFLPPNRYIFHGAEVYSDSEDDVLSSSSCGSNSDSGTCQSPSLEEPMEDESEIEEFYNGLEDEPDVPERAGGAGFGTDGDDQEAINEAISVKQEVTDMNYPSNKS

Homo sapiens = organism: Homo sapiens; experiment: Selectivity ratio of IC50 for inhibition of human SIRT1 deacetylation activity to IC50 for inhibition of human SIRT2 deacetylation activity
How it was run: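 Ratio of SIRT1 deacetylase IC50 to SIRT2 deacetylase IC50, both measured with compound, NAD+ and enzyme preincubated before peptide substrate addition.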

[15] = biological target: T6, Protein cereblon/NAD-dependent protein deacetylase sirtuin-1 (Homo sapiens) (UniProt Q96EB6+Q96SW2); experiment: Protac activity at CRBN/SIRT1 in human MCF7 cells assessed as SIRT1 degradation at 5 to 10 uM after 48 hrs by immunoblot analysis; format: cell-based; settings: dose microM 5-10, time 48.0 hrs; how it was run: as §6
[16] = biological target: T3, NAD-dependent protein deacetylase sirtuin-2; experiment: Inhibition of human SIRT2 deacetylation activity using H3K9Ac as substrate in presence of NAD+ by HPLC analysis
[17] = biological target: T4, Protein cereblon/NAD-dependent protein deacetylase sirtuin-3, mitochondrial (Homo sapiens); experiment: Protac activity at CRBN/SIRT3 in human MCF7 cells assessed as SIRT3 degradation at 5 to 10 uM after 48 hrs by immunoblot analysis; format: cell-based; settings: dose microM 5-10, time 48.0 hrs; how it was run: as §6
[18] = biological target: T1, Protein cereblon/NAD-dependent protein deacetylase sirtuin-2 (Homo sapiens); experiment: Protac activity at CRBN/SIRT2 in human MDA-MB-231 cells assessed as SIRT2 degradation after 48 hrs by immunoblot analysis; format: cell-based; how it was run: as §5
[19] = biological target: T3, NAD-dependent protein deacetylase sirtuin-2; experiment: Inhibition of human SIRT2 defatty-acylation activity using peptide substrate preincubated in presence of NAD+ followed by substrate addition by HPLC analysis
How it was run: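 SIRT2 defatty-acylase reaction with compound at a range of concentrations. Compound was preincubated with NAD+ and SIRT2 before the peptide substrate was added. IC50 derived from the dose series.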

[20] = biological target: T6, Protein cereblon/NAD-dependent protein deacetylase sirtuin-1 (Homo sapiens); experiment: Protac activity at CRBN/SIRT1 in human BT549 cells assessed as SIRT1 degradation at 5 to 10 uM after 48 hrs by immunoblot analysis; format: cell-based; settings: BT-549, dose microM 5-10, time 48.0 hrs; how it was run: as §6

T1 sequence (Q96SW2 whole entry, looked up, one chain of several): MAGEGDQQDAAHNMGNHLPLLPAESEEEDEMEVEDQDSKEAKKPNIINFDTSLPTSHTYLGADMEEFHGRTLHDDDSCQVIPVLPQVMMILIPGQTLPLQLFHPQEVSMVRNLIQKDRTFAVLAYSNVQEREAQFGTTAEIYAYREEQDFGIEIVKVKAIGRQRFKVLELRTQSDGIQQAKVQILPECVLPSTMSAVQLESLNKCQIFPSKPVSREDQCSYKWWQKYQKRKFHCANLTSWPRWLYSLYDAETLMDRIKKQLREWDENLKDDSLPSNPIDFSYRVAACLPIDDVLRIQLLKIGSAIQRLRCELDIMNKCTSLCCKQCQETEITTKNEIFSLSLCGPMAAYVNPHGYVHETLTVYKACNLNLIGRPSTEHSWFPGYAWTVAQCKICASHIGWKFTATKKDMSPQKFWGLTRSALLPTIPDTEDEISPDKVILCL
T4 sequence (Q96SW2 whole entry, looked up, one chain of several): as above
Sequence of NAD-dependent protein deacylase sirtuin-6 (Q8N6T7 whole entry): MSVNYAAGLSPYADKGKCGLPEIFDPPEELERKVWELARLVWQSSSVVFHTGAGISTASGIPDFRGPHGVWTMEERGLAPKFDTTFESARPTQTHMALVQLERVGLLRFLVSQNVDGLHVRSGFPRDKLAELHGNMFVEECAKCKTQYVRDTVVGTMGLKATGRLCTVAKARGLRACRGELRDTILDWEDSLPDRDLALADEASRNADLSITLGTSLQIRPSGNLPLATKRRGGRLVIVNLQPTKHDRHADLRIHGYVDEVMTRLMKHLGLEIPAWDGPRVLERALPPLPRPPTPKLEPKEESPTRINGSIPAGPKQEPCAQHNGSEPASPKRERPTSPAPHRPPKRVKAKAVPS
Sequence of NAD-dependent protein deacylase sirtuin-5, mitochondrial (Q9NXA8 whole entry): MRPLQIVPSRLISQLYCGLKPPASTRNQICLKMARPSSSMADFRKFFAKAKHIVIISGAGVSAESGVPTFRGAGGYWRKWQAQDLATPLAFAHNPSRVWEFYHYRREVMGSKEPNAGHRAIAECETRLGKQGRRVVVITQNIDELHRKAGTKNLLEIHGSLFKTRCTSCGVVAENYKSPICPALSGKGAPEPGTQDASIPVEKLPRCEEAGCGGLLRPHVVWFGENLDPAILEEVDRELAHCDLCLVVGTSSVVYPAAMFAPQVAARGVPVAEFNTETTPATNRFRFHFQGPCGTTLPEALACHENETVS
T6 sequence (Q96SW2 whole entry, looked up, one chain of several): as the sequence (Q96SW2 whole entry, looked up, one chain of several) above

In the case of `CCCCCCCCCCCCCC(=S)NCCCC[C@H](NC(=O)CCOCCOCCOCCOCCNc1cccc2c1C(=O)N(C1CCC(=O)N(C)C1=O)C2=O)C(=O)Nc1ccccc1` (some centres undefined), the Activity [1] is reported as “inactive”.
In the case of `O=C(O)CCOCCOCCOCCOCCNc1cccc2c1C(=O)N(C1CCC(=O)NC1=O)C2=O` (centres undefined), the Activity [1] is reported as “inactive”.
`CCCCCCCCCCCCCC(=S)NCCCC[C@H](NC(=O)OCc1ccccc1)C(=O)Nc1ccccc1` was tested, and the IC50 [2] was over 83 µM, the IC50 [3] was over 83 µM and the Activity [4] was “inactive”. The Activity [5] was “inactive”, the Activity [6] was “inactive” and the Activity (MDA-MB-231) was “Active”. The IC50 [7] was over 83 µM and the Activity (MCF7) was “Active”.
With `CCCCCCCCCCCCCC(=S)NCCCC[C@H](NC(=O)CCOCCOCCNc1cccc2c1C(=O)N(C1CCC(=O)NC1=O)C2=O)C(=O)Nc1ccccc1` (some centres undefined) the Activity [8] was “inactive”, the IC50 [2] was over 83 µM and the IC50 [9] was over 83 µM. For the same molecule, the IC50 [3] was over 83 µM, the Activity [10] was “Active” and the Activity [11] was “Tde”. For the same molecule, the Activity [12] was “inactive”, the Activity [4] was “Active” and the IC50 [13] was 69 nM. For the same molecule, the Activity [5] was “Active”, the IC50 [14] was 37 µM and the Ratio IC50 (Homo sapiens) was 500. The Activity [15] was “inactive”, the IC50 [16] was 120 nM and the IC50 [7] was over 83 µM. For the same molecule, the Activity [17] was “inactive”, the Activity [18] was “Active” and the IC50 [19] was 170 nM. For the same molecule, the Activity [20] was “inactive”.
